Among the data in ChEMBL document CHEMBL1140895, “Synthesis of antisense oligonucleotides containing 2'-O-psoralenylmethoxyalkyl adenosine for photodynamic regulation of point mutations in RNA” (Bioorg Med Chem, 2009) are Tm, Activity and photo-cross-linking efficiency values, retold here.

Test [1] can be described thus: Binding affinity to oligoribonucleotide ORN-U assessed as thermal stability by UV melting study. The procedure, abridged: (§1)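 Duplex melting curves were recorded by UV absorbance with temperature ramped at 1.0 °C/min. Each oligonucleotide was at 2.0 µM in 100 mM phosphate buffer (pH 7.0) containing 0.1 M NaCl.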
Test [2] in a line: Binding affinity to oligoribonucleotide ORN-G assessed as thermal stability by UV melting study. The procedure, abridged:
as §1

Test [3] is described as follows: Binding affinity to oligoribonucleotide ORN-U assessed as photo cross linking activity by reversed phase HPLC. The procedure, abridged: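 Equimolar 2′-Ps-oligo and ORN (2.0 µM each) were denatured at 85 °C for 5 min and slowly cooled to 37 °C in 100 mM sodium phosphate (pH 7.0) with 0.1 M NaCl. Samples were irradiated with UVA (365 nm transilluminator, 1.6 mW/cm²) and analysed by C18 reversed-phase HPLC (TEAA pH 7.0/acetonitrile gradient, 40 °C oven) to follow intact ORN and cross-linked product.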

Test [4] is described as follows: Binding affinity to oligoribonucleotide ORN-U assessed as formation of stable A form like duplex with ORN-U by UV spectroscopy.
Test [5] can be described thus: Binding affinity to oligoribonucleotide ORN-U assessed as intercalation by fluorescence spectroscopy.
Test [6] in a line: Binding affinity to oligoribonucleotide ORN-U assessed as photo-cross-linking efficiency with ORN-U after UVA irradiation of 1 min by time course photo cross linking study.
Test [7] can be described thus: Binding affinity to oligoribonucleotide ORN-G assessed as photo-cross-linking efficiency with ORN-G after UVA irradiation of 1 min by time course photo cross linking study.
Test [8] in a line: Binding affinity to oligoribonucleotide ORN-U assessed as photo-cross-linking efficiency with ORN-U after UVA irradiation of 120 min by time course photo cross linking study.

Calls of active or inactive are those of the source. The rule behind the calls is not given here.

For `Cc1cn([C@H]2C[C@H](OP(=O)(O)OC[C@H]3O[C@@H](n4cnc5c(N)ncnc54)C[C@@H]3OP(=O)(O)OC[C@H]3O[C@@H](n4ccc(N)nc4=O)C[C@@H]3OP(=O)(O)OC[C@H]3O[C@@H](n4cnc5c(=O)[nH]c(N)nc54)C[C@@H]3OP(=O)(O)OC[C@H]3O[C@@H](n4ccc(N)nc4=O)C[C@@H]3OP(=O)(O)OC[C@H]3O[C@@H](n4ccc(N)nc4=O)C[C@@H]3OP(=O)(O)OC[C@H]3O[C@@H](n4cnc5c(N)ncnc54)C[C@@H]3OP(=O)(O)OC[C@H]3O[C@@H](n4cnc5c(N)ncnc54)C[C@@H]3OP(=O)(O)OC[C@H]3O[C@@H](n4ccc(N)nc4=O)C[C@@H]3OP(=O)(O)OC[C@H]3O[C@@H](n4cnc5c(N)ncnc54)C[C@@H]3OP(=O)(O)OC[C@H]3O[C@@H](n4cnc5c(=O)[nH]c(N)nc54)C[C@@H]3OP(=O)(O)OC[C@H]3O[C@@H](n4ccc(N)nc4=O)C[C@@H]3OP(=O)(O)OC[C@H]3O[C@@H](n4cc(C)c(=O)[nH]c4=O)C[C@@H]3OP(=O)(O)OC[C@H]3O[C@@H](n4ccc(N)nc4=O)C[C@@H]3OP(=O)(O)OC[C@H]3O[C@@H](n4ccc(N)nc4=O)C[C@@H]3O)[C@@H](CO)O2)c(=O)[nH]c1=O`, the values for the Tm in test [1] and in test [2] were 67.3 °C and 58.9 °C, respectively.

`Cc1oc2c(C)c3oc(=O)cc(C)c3cc2c1COCCCO[C@@H]1[C@H](OP(=O)(O)OC[C@H]2O[C@@H](n3ccc(N)nc3=O)C[C@@H]2OP(=O)(O)OC[C@H]2O[C@@H](n3cnc4c(N)ncnc43)C[C@@H]2OP(=O)(O)OC[C@H]2O[C@@H](n3cnc4c(=O)[nH]c(N)nc43)C[C@@H]2OP(=O)(O)OC[C@H]2O[C@@H](n3ccc(N)nc3=O)C[C@@H]2OP(=O)(O)OC[C@H]2O[C@@H](n3cc(C)c(=O)[nH]c3=O)C[C@@H]2OP(=O)(O)OC[C@H]2O[C@@H](n3ccc(N)nc3=O)C[C@@H]2OP(=O)(O)OC[C@H]2O[C@@H](n3ccc(N)nc3=O)C[C@@H]2O)[C@@H](COP(=O)(O)O[C@H]2C[C@H](n3cnc4c(N)ncnc43)O[C@@H]2COP(=O)(O)O[C@H]2C[C@H](n3ccc(N)nc3=O)O[C@@H]2COP(=O)(O)O[C@H]2C[C@H](n3ccc(N)nc3=O)O[C@@H]2COP(=O)(O)O[C@H]2C[C@H](n3cnc4c(=O)[nH]c(N)nc43)O[C@@H]2COP(=O)(O)O[C@H]2C[C@H](n3ccc(N)nc3=O)O[C@@H]2COP(=O)(O)O[C@H]2C[C@H](n3cnc4c(N)ncnc43)O[C@@H]2COP(=O)(O)O[C@H]2C[C@H](n3cc(C)c(=O)[nH]c3=O)O[C@@H]2CO)O[C@H]1n1cnc2c(N)ncnc21`: the Tm in test [1] was found to be 62.7 °C; in test [2], 58.8 °C. Moreover, the outcome in test [3], in test [4] and in test [5] was Active. Besides, the photo-cross-linking efficiency in test [6] is 50%; in test [7], 9%.

Turning to `Cc1oc2c(C)c3oc(=O)cc(C)c3cc2c1COCCO[C@@H]1[C@H](OP(=O)(O)OC[C@H]2O[C@@H](n3ccc(N)nc3=O)C[C@@H]2OP(=O)(O)OC[C@H]2O[C@@H](n3cnc4c(N)ncnc43)C[C@@H]2OP(=O)(O)OC[C@H]2O[C@@H](n3cnc4c(=O)[nH]c(N)nc43)C[C@@H]2OP(=O)(O)OC[C@H]2O[C@@H](n3ccc(N)nc3=O)C[C@@H]2OP(=O)(O)OC[C@H]2O[C@@H](n3cc(C)c(=O)[nH]c3=O)C[C@@H]2OP(=O)(O)OC[C@H]2O[C@@H](n3ccc(N)nc3=O)C[C@@H]2OP(=O)(O)OC[C@H]2O[C@@H](n3ccc(N)nc3=O)C[C@@H]2O)[C@@H](COP(=O)(O)O[C@H]2C[C@H](n3cnc4c(N)ncnc43)O[C@@H]2COP(=O)(O)O[C@H]2C[C@H](n3ccc(N)nc3=O)O[C@@H]2COP(=O)(O)O[C@H]2C[C@H](n3ccc(N)nc3=O)O[C@@H]2COP(=O)(O)O[C@H]2C[C@H](n3cnc4c(=O)[nH]c(N)nc43)O[C@@H]2COP(=O)(O)O[C@H]2C[C@H](n3ccc(N)nc3=O)O[C@@H]2COP(=O)(O)O[C@H]2C[C@H](n3cnc4c(N)ncnc43)O[C@@H]2COP(=O)(O)O[C@H]2C[C@H](n3cc(C)c(=O)[nH]c3=O)O[C@@H]2CO)O[C@H]1n1cnc2c(N)ncnc21`, the Tm in test [1] worked out at 63.1 °C; in test [2], 59.1 °C. Besides, the result in test [3], in test [4] and in test [5] was Active. Further, the photo-cross-linking efficiency in test [6] worked out at 75%; in test [7] it was 7%.

In the case of `Cc1oc2c(C)c3oc(=O)cc(C)c3cc2c1COCCCCO[C@@H]1[C@H](OP(=O)(O)OC[C@H]2O[C@@H](n3ccc(N)nc3=O)C[C@@H]2OP(=O)(O)OC[C@H]2O[C@@H](n3cnc4c(N)ncnc43)C[C@@H]2OP(=O)(O)OC[C@H]2O[C@@H](n3cnc4c(=O)[nH]c(N)nc43)C[C@@H]2OP(=O)(O)OC[C@H]2O[C@@H](n3ccc(N)nc3=O)C[C@@H]2OP(=O)(O)OC[C@H]2O[C@@H](n3cc(C)c(=O)[nH]c3=O)C[C@@H]2OP(=O)(O)OC[C@H]2O[C@@H](n3ccc(N)nc3=O)C[C@@H]2OP(=O)(O)OC[C@H]2O[C@@H](n3ccc(N)nc3=O)C[C@@H]2O)[C@@H](COP(=O)(O)O[C@H]2C[C@H](n3cnc4c(N)ncnc43)O[C@@H]2COP(=O)(O)O[C@H]2C[C@H](n3ccc(N)nc3=O)O[C@@H]2COP(=O)(O)O[C@H]2C[C@H](n3ccc(N)nc3=O)O[C@@H]2COP(=O)(O)O[C@H]2C[C@H](n3cnc4c(=O)[nH]c(N)nc43)O[C@@H]2COP(=O)(O)O[C@H]2C[C@H](n3ccc(N)nc3=O)O[C@@H]2COP(=O)(O)O[C@H]2C[C@H](n3cnc4c(N)ncnc43)O[C@@H]2COP(=O)(O)O[C@H]2C[C@H](n3cc(C)c(=O)[nH]c3=O)O[C@@H]2CO)O[C@H]1n1cnc2c(N)ncnc21`, the Tm was 64 °C in test [1] and 60.2 °C in test [2]. For the same molecule, the outcome in test [4] and in test [5] was Active.

With `Cc1oc2c(C)c3oc(=O)cc(C)c3cc2c1CO[C@@H]1[C@H](OP(=O)(O)OC[C@H]2O[C@@H](n3ccc(N)nc3=O)C[C@@H]2OP(=O)(O)OC[C@H]2O[C@@H](n3cnc4c(N)ncnc43)C[C@@H]2OP(=O)(O)OC[C@H]2O[C@@H](n3cnc4c(=O)[nH]c(N)nc43)C[C@@H]2OP(=O)(O)OC[C@H]2O[C@@H](n3ccc(N)nc3=O)C[C@@H]2OP(=O)(O)OC[C@H]2O[C@@H](n3cc(C)c(=O)[nH]c3=O)C[C@@H]2OP(=O)(O)OC[C@H]2O[C@@H](n3ccc(N)nc3=O)C[C@@H]2OP(=O)(O)OC[C@H]2O[C@@H](n3ccc(N)nc3=O)C[C@@H]2O)[C@@H](COP(=O)(O)O[C@H]2C[C@H](n3cnc4c(N)ncnc43)O[C@@H]2COP(=O)(O)O[C@H]2C[C@H](n3ccc(N)nc3=O)O[C@@H]2COP(=O)(O)O[C@H]2C[C@H](n3ccc(N)nc3=O)O[C@@H]2COP(=O)(O)O[C@H]2C[C@H](n3cnc4c(=O)[nH]c(N)nc43)O[C@@H]2COP(=O)(O)O[C@H]2C[C@H](n3ccc(N)nc3=O)O[C@@H]2COP(=O)(O)O[C@H]2C[C@H](n3cnc4c(N)ncnc43)O[C@@H]2COP(=O)(O)O[C@H]2C[C@H](n3cc(C)c(=O)[nH]c3=O)O[C@@H]2CO)O[C@H]1n1cnc2c(N)ncnc21`, the photo-cross-linking efficiency in test [6] was determined as 3%. Besides, in test [8], the Activity is 35%.
